Experimental data taken from PMC5395284 (Journal of Experimental Pharmacology, 2017).

Assays:
[1] = format: in vivo, Wistar rat
Wistar rat brain = assay: Brain neurotransmitter levels; format: in vivo; conditions: 4 weeks treatment
Summary of the method: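 Wistar rats on high-fat diet for up to 4 weeks, caged ≤6 per cage at 25°C±2°C. Groups: control, oral SSRI test compound 20 mg/kg b.w., statin test compound 40 mg/kg b.w., or both, for 4 weeks. Brain (100 mg) homogenized in 1 mL 0.1 M perchloric acid with 0.05% EDTA, centrifuged 18,000 rpm, 10 min, 4°C. Mean±SD, n=6; p<0.05 versus lipid control.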

[2] = format: in vivo, Wistar rat; remark: listed apart in the source
[3] = test system: hyperlipidemic Wistar rats; assay: Plasma lipid levels; format: in vivo, Wistar rat; conditions: 4 weeks treatment; for reduction in total cholesterol level: plasma, in comparison to lipid control
[4] = after 2-week dosing of FLX; cited from earlier work
[5] = STT+FLX compared to STT monotherapy
[6] = STT+FLX for 4 weeks compared to STT-alone treatment

Row | SMILES | brain concentration of 5-hydroxytryptamine (5HT) (Wistar rat brain; mean±SD, n=6) [µg/g] | effect on brain level of HIAA (Wistar rat brain; versus control) | effect on plasma triglyceride level ([3]; versus lipid control) | reduction in total cholesterol level [3] [%] | increase in bioavailability [4] [fold] | other results
1 | CCC(C)(C)C(=O)O[C@H]1C[C@@H](C)C=C2C=C[C@H](C)[C@H](CC[C@@H]3C[C@@H](O)CC(=O)O3)[C@H]21 [STT, simvastatin] | 0.45 ± 0.14 | unaffected | significant reduction | 41.6 | – | percentage increase in AUC0−t in brain [1, 5]: 79%; effect on brain level of dopamine (Wistar rat brain; versus control): unaffected; increase in AUC in plasma [2, 6]: 41.6%; increase in Cmax in plasma [2, 6]: 57.9%; effect on plasma HDL level ([3]; versus lipid control): increase in plasma HDL level
2 | CNCCC(Oc1ccc(C(F)(F)F)cc1)c1ccccc1 (stereo not drawn) [FLX, fluoxetine] | 0.62 ± 0.15 | failed to alter | failed to produce any significant effect | 16.3 | – | accumulation in the brain relative to plasma ([1]; after multiple-dose administration): multifold higher; brain concentration of dopamine (Wistar rat brain; mean±SD, n=6): 1.48 ± 0.14 µg/g
3 | COc1ccc2[nH]c([S+]([O-])Cc3ncc(C)c(OC)c3C)nc2c1 (stereo not drawn) [omeprazole] | – | – | – | – | 7.1 | –
4 | COc1ccc2c(c1)[C@]13CCCC[C@@H]1[C@H](C2)N(C)CC3 [dextromethorphan] | – | – | – | – | 27 | –
5 | CCC(C)(C)C(=O)O[C@H]1C[C@@H](C)C=C2C=C[C@H](C)[C@H](CC[C@@H](O)C[C@@H](O)CC(=O)O)[C@H]21 [STA, simvastatin acid] | – | – | – | – | – | reduction in bioavailability (AUC0−∞) in plasma [2, 5]: 36%
